These results are taken from ChEMBL document CHEMBL1759877, “Identification and evaluation of soft coral diterpenes as inhibitors of HIF-2α induced gene expression” (Bioorg Med Chem Lett, 2011).

A word on the IC50: it is the concentration that gives 50% inhibition. Usually EC50 stands for the concentration needed to bring the measured effect to its halfway point.

The nature of experiment [1]: Cytotoxicity against human 786-O cells by XTT assay. It counts as functional, cell-based. The settings on record: 786-0. Background: Formazan colour is commonly taken as a measure of viable cells.
Experiment [2] has as its target Endothelial PAS domain-containing protein 1 (Homo sapiens, UniProt Q99814). In words: Inhibition of HIF-2alpha activity in human 786-O cells by luciferase assay. It is filed as cell-based. The gist of the method:
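Cells seeded at 5000 per well and allowed to attach overnight, then exposed to test samples or controls the next day. Incubation lasted one day so the HIF-2 signal could drop. Luciferin was then added to the cells and the luciferase signal read.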

Chain of Endothelial PAS domain-containing protein 1 (Q99814 whole entry, the tested form may be a part): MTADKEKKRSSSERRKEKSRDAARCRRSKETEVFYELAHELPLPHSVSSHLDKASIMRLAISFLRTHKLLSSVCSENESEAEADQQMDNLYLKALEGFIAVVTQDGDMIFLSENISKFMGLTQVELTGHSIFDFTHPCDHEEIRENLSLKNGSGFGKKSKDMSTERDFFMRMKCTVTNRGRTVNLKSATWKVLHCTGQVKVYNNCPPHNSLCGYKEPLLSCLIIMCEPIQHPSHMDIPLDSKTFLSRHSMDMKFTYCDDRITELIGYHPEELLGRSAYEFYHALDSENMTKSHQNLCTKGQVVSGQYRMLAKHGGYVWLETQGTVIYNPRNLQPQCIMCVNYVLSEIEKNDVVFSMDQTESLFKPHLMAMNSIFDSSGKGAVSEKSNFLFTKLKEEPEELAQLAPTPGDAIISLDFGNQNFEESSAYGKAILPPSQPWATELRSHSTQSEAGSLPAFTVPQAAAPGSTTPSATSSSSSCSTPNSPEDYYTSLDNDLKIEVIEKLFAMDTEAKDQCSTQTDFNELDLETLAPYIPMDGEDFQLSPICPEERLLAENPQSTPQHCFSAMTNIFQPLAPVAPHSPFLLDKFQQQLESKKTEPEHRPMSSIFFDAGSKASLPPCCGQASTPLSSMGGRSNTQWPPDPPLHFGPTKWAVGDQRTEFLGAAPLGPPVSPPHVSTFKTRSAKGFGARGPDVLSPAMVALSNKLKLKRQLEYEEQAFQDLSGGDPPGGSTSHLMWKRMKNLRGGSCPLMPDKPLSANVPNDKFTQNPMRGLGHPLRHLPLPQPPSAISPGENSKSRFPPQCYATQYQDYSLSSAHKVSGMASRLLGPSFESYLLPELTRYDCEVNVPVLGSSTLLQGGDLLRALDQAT

`C=C1CC[C@H](OO)C(=C)CC[C@@H]2C([C@@H](OC(C)=O)[C@H](C=C(C)C)OC(C)=O)=CO[C@H](OC(C)=O)[C@@H]12`: the concentration for half-maximal inhibition (IC50) in experiment [1] (Homo sapiens, read-out: IC50) came to 14.2 µM. Also, the EC50 in experiment [2] (read-out: EC50) was determined as 11.8 µM.
Take `C=C(C)/C1=C/C=C(\C)CC[C@@H](O)[C@]2(C)CCC=C(CC1)C(=O)O2` (relative stereo): in experiment [1], the half-inhibitory concentration (IC50) result is recorded as “Not Active”. Moreover, the EC50 entry in experiment [2] is “Not Active”.
With `CC1=C2CC/C(C)=C/CC[C@]3(C)O[C@@H]3CC/C(C)=C/[C@H]2OC1`, in experiment [1] (Homo sapiens, read-out: IC50), the 50% inhibitory concentration (IC50) was 291 µM. In addition, in experiment [2] (read-out: EC50), the EC50 amounted to 183 µM.
Take `C/C1=C\CC[C@]2(C)O[C@@H]2CC/C(C)=C/C=C(/C(C)(C)O)CC1`: the IC50 result in experiment [1] was “Not Active”. Moreover, the concentration giving a half-maximal response (EC50) result in experiment [2] was “Not Active”.
As to `C/C1=C\C=C(\C(C)C)CCC2=CCC[C@](C)(OC2=O)[C@H](O)CC1`, the IC50 result in experiment [1] is “Not Active”. In addition, the concentration giving a half-maximal response (EC50) result in experiment [2] was “Not Active”.
`C=C1CC/C=C(/C)CC[C@@H]2C([C@@H](OC(C)=O)[C@H](C=C(C)C)OC(C)=O)=CO[C@H](OC(C)=O)[C@@H]12`: the half-inhibitory concentration (IC50) in experiment [1] (Homo sapiens, read-out: IC50) came to 5.2 µM. Moreover, the EC50 in experiment [2] (read-out: EC50) was found to be 3.4 µM.
For the molecule `COC(C)(C)/C1=C/C=C(\C)CC[C@H]2O[C@@]2(C)CC/C=C(\C)CC1` (relative stereo), in experiment [1] (Homo sapiens, read-out: IC50), the IC50 came out at 134 µM. Also, the concentration giving a half-maximal response (EC50) in experiment [2] (read-out: EC50) was determined as 149 µM.
The like results for `C=C1C[C@@H](O)/C=C(/C)CC[C@@H]2C([C@@H](OC(C)=O)[C@H](C=C(C)C)OC(C)=O)=CO[C@H](OC(C)=O)[C@@H]12` were, in that order, 26.3 µM and 6.2 µM.
On to `C=C(C)[C@@H]1CC(=O)/C(C)=C/CC/C(C)=C/CC[C@]2(C)O[C@@H]2C1`, for which the 50% inhibitory concentration (IC50) in experiment [1] (Homo sapiens, read-out: IC50) worked out at 147 µM. The EC50 in experiment [2] (read-out: EC50) is 108 µM.
